Measured values pooled from the literature.
Each line is one published result; the experiments were not run side by side. In brackets after ≈: the same amount, converted by molar mass.

The MFC of `C#Cc1cccc(C=NNC(=O)c2ccc(Br)c(Br)c2)c1O` is reported as 0.12 µg/mL (≈ 0.284 µM) (Cryptococcus neoformans; microbial killing).
`S=P1(C2CCCCC2)CCCCC1` has an IC50 of over 100 µM (HaCaT; cell growth or viability, MTT; 72 h).
`N.N.[Cl][Pt][Cl]` gave an inhibition of 100% (OCI-LY19; cell growth or viability, ATP luminescence; 10 µM, 72 h).
`O=C1CCc2cc(-c3cccc(OC(=O)[C@H]4[C@H](c5ccccc5)[C@@H](C(=O)O)[C@H]4c4ccccc4)c3)ccc2N1` has an IC50 of 77 µM (WI-38; cell growth or viability, MTT).
With `N.N.[Cl][Pt][Cl]` the IC50 was 6.3 µM (HaCaT; cell growth or viability, MTT; 72 h).
For `CC[C@@]1(O)C(=O)OCc2c1cc1n(c2=O)Cc2cc3ccccc3nc2-1`, the IC50 was 52.9 µM (SNB-19; cell growth or viability, SRB; 48 h).
`C#Cc1ccc(C=NNC(=O)c2ccc(Br)c(O)c2)c(O)c1` gave an MIC80 of 1 µg/mL (≈ 2.78 µM) (Cryptococcus neoformans; microbial growth, broth dilution; pH 7.4).
`CC[C@H](C)C[C@H](C)CCCCCCCCC(=O)N[C@H]1C[C@@H](O)[C@@H](NCCN)NC(=O)[C@@H]2[C@@H](O)CCN2C(=O)[C@H]([C@H](O)CCN)NC(=O)[C@H]([C@H](O)[C@@H](O)c2ccc(O)cc2)NC(=O)[C@@H]2C[C@@H](O)CN2C(=O)[C@H]([C@@H](C)O)NC1=O` has an MFC of 0.5 µg/mL (≈ 0.457 µM) (Nakaseomyces glabratus; microbial killing, broth dilution; ATCC15126; 48 h).
`C#Cc1ccc(C=NNC(=O)c2ccc(Br)cc2)c(O)c1` has an MIC80 of 0.03 µg/mL (≈ 0.0874 µM) (Cryptococcus neoformans; microbial growth, broth dilution; pH 7.4).
`O=C1CCP(=[Se])(c2ccccc2)CC1` gave an IC50 of over 100 µM (HaCaT; cell growth or viability, MTT; 72 h).
With `C#Cc1ccc(C=NNC(=O)c2ccc(COCC)cc2)c(O)c1` the MIC80 was 0.015 µg/mL (≈ 0.0465 µM) (Cryptococcus neoformans; microbial growth, broth dilution; pH 7.4).
With `COc1cnc(OC)n2nc(NS(=O)(=O)c3c(OCC(F)F)cccc3C(F)(F)F)nc12` the inhibition was 0.85% (HaCaT; cell growth or viability, CCK-8; 6.25 µM, 72 h).
